ChEMBL document CHEMBL3804807, “Purine analogs as phosphatidylinositol 4-kinase IIIβ inhibitors” (Bioorg Med Chem Lett, 2016)

Tests used:
[1] = organism: Homo sapiens; assay: Inhibition of PI4K3 alpha (unknown origin) at 10 uM by ADP-Glo assay relative to control
Summary of the method: (§1)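 PI4K IIIα and PI4K IIIβ activity read by ADP-Glo assay. Each compound was tested at a single concentration of 10 μM, and residual enzyme activity was expressed relative to control.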

[2] = organism: Homo sapiens; assay: Inhibition of PI4K3 beta (unknown origin) assessed as residual activity at 10 uM by ADP-Glo assay relative to control; summary of the method: as §1
[3] = system: Coxsackievirus B3; assay: Antiviral activity against Human coxsackievirus B3; assay type: functional, organism-based; settings: Enterovirus B
[4] = system: Human rhinovirus sp.; assay: Antiviral activity against Human rhinovirus; assay type: functional, organism-based
[5] = system: Hepatitis C virus; assay: Antiviral activity against Hepatitis C virus subtype 1b; assay type: functional, organism-based, Hepacivirus hominis; settings: genotype 1b
[6] = Cytotoxicity against human HeLa cells; assay type: cell-based
[7] = Inhibition of PI4K3 beta (unknown origin) by ADP-Glo assay; design: species or system Homo sapiens

Compound: COc1ccc(-n2c(C)nc3c(NCCN4CCOCC4)nc(-c4ccc(C#N)cc4)nc32)cc1OC
- inhibition [1]: < 50%
- Activity [2]: 97%
- EC50 [3]: 9.9 µM
- EC50 [4]: 3 µM
- EC50 [5]: 3.9 µM
- CC50 [6]: > 50 µM

Compound: COc1ccc(-n2c(C#Cc3ccccc3)nc3c(NCCN4CCOCC4)nc(C)nc32)cc1OC
- inhibition [1]: < 50%
- Activity [2]: 96%
- EC50 [3]: > 50 µM
- EC50 [4]: > 50 µM
- EC50 [5]: 30 µM
- CC50 [6]: > 50 µM

Compound: COc1nc(NCCN2CCOCC2)c2nc(C)n(-c3ccc(OC)c(OC)c3)c2n1
- inhibition [1]: < 50%
- Activity [2]: 15%
- IC50 [7]: 2.99 µM
- EC50 [3]: > 50 µM
- EC50 [4]: 16 µM
- EC50 [5]: 6 µM
- CC50 [6]: > 50 µM

Compound: COc1ccc(-n2c(C(F)(F)F)nc3c(NCCN4CCOCC4)nc(C)nc32)cc1OC
- inhibition [1]: < 50%
- Activity [2]: 99%
- EC50 [3]: > 50 µM
- EC50 [4]: > 50 µM
- EC50 [5]: > 44 µM
- CC50 [6]: > 50 µM

Compound: COc1ccc(-n2c(-c3ccc(CO)cc3)nc3c(NCCN4CCOCC4)nc(C)nc32)cc1OC
- inhibition [1]: < 50%
- Activity [2]: 103%
- EC50 [3]: > 50 µM
- EC50 [4]: > 50 µM
- EC50 [5]: > 44 µM
- CC50 [6]: > 50 µM

Compound: COc1ccc(-n2c(C3CCCCC3)nc3c(NCCN4CCOCC4)nc(C)nc32)cc1OC
- inhibition [1]: < 50%
- Activity [2]: 79%
- EC50 [3]: > 50 µM
- EC50 [4]: > 50 µM
- EC50 [5]: > 44 µM
- CC50 [6]: > 50 µM

Compound: COc1ccc(-n2c(I)nc3c(NCCN4CCOCC4)nc(C)nc32)cc1OC
- inhibition [1]: < 50%
- Activity [2]: 38%
- EC50 [3]: 40 µM
- EC50 [4]: > 50 µM
- EC50 [5]: 20 µM
- CC50 [6]: > 50 µM

Compound: COc1ccc(-n2c(-c3ccc(O)cc3)nc3c(NCCN4CCOCC4)nc(C)nc32)cc1OC
- inhibition [1]: < 50%
- Activity [2]: 125%
- EC50 [3]: > 50 µM
- EC50 [4]: > 50 µM
- EC50 [5]: > 44 µM
- CC50 [6]: > 50 µM

Compound: COc1ccc(-n2nnc3c(NCCN4CCOCC4)ncnc32)cc1OC
- inhibition [1]: < 50%
- Activity [2]: 41%
- EC50 [3]: > 50 µM
- EC50 [5]: 32 µM
- CC50 [6]: > 50 µM

Compound: COc1ccc(-n2cnc3c(NCCN4CCOCC4)nc(C)nc32)cc1OC
- inhibition [1]: < 50%
- Activity [2]: 26%
- EC50 [3]: 34 µM
- EC50 [5]: 11.5 µM
- CC50 [6]: > 50 µM

Compound: COc1ccc(-n2c(C)nc3c(NCCN4CCOCC4)nc(N)nc32)cc1OC
- inhibition [1]: < 50%
- Activity [2]: 25%
- IC50 [7]: 1.44 µM
- EC50 [3]: 19 µM
- EC50 [4]: 49 µM
- EC50 [5]: 40 µM
- CC50 [6]: > 50 µM

Compound: COc1ccc(-n2c(-c3ccc(C=O)cc3)nc3c(NCCN4CCOCC4)nc(C)nc32)cc1OC
- inhibition [1]: < 50%
- Activity [2]: 138%
- EC50 [3]: > 50 µM
- EC50 [4]: > 50 µM
- EC50 [5]: > 44 µM
- CC50 [6]: > 50 µM

Compound: COc1ccc(-n2c(C)nc3c(NCCN4CCOCC4)nc(-c4ccc(O)cc4)nc32)cc1OC
- inhibition [1]: < 50%
- Activity [2]: 18%
- IC50 [7]: 2.37 µM
- EC50 [3]: 1.8 µM
- EC50 [4]: 3 µM
- EC50 [5]: 1.3 µM
- CC50 [6]: > 50 µM

Compound: COc1ccc(-n2c(OC)nc3c(NCCN4CCOCC4)nc(C)nc32)cc1OC
- inhibition [1]: < 50%
- Activity [2]: 86%
- EC50 [3]: > 50 µM
- EC50 [4]: > 50 µM
- EC50 [5]: > 44 µM
- CC50 [6]: > 50 µM

Compound: COc1ccc(-n2c(-c3ccsc3)nc3c(NCCN4CCOCC4)nc(C)nc32)cc1OC
- inhibition [1]: < 50%
- Activity [2]: 94%
- EC50 [3]: > 50 µM
- EC50 [4]: > 50 µM
- EC50 [5]: > 44 µM
- CC50 [6]: > 50 µM

Compound: COc1ccc(-n2c(C)nc3c(NCCN4CCOCC4)nc(C)nc32)cc1OC
- inhibition [1]: < 50%
- Activity [2]: 14%
- IC50 [7]: 0.91 µM
- EC50 [3]: 8 µM
- EC50 [4]: 40 µM
- EC50 [5]: > 44 µM
- CC50 [6]: > 50 µM

Compound: COc1ccc(-n2c(-c3ccc(OCc4ccccc4)cc3)nc3c(NCCN4CCOCC4)nc(C)nc32)cc1OC
- inhibition [1]: < 50%
- Activity [2]: 112%
- EC50 [4]: 9.6 µM
- EC50 [5]: > 44 µM
- CC50 [6]: 26 µM

Compound: COc1ccc(Cn2c(C)nc3c(NCCN4CCOCC4)nc(C)nc32)cc1OC
- inhibition [1]: < 50%
- Activity [2]: 126%
- EC50 [3]: > 50 µM
- EC50 [4]: > 50 µM
- EC50 [5]: 43 µM
- CC50 [6]: > 50 µM

Compound: COc1ccc(-n2c(C)nc3c(NCCN4CCOCC4)nc(I)nc32)cc1OC
- inhibition [1]: < 50%
- Activity [2]: 33%
- EC50 [3]: 9 µM
- EC50 [4]: 16 µM
- EC50 [5]: 10 µM
- CC50 [6]: > 50 µM

Compound: COc1ccc(-n2c(C)nc3c(NCCN4CCOCC4)nc(-c4ccsc4)nc32)cc1OC
- inhibition [1]: < 50%
- Activity [2]: 46%
- EC50 [4]: > 50 µM
- EC50 [5]: 23 µM
- CC50 [6]: > 50 µM

Compound: COc1ccc(-n2c(C)nc3c(NCCN4CCOCC4)nc(-c4cccc(Cl)c4)nc32)cc1OC
- inhibition [1]: < 50%
- Activity [2]: 67%
- EC50 [3]: > 50 µM
- EC50 [4]: 9 µM
- EC50 [5]: 5 µM
- CC50 [6]: > 50 µM

Compound: COc1ccc(-n2c(C)nc3c(NCCN4CCOCC4)nc(C#N)nc32)cc1OC
- inhibition [1]: < 50%
- Activity [2]: 24%
- IC50 [7]: 2.07 µM
- EC50 [3]: > 50 µM
- EC50 [4]: 31 µM
- EC50 [5]: 14 µM
- CC50 [6]: > 50 µM

Compound: COc1ccc(-n2c(C)nc3c(NCCN4CCOCC4)nc(-c4ccc(F)cc4)nc32)cc1OC
- inhibition [1]: < 50%
- Activity [2]: 66%
- EC50 [3]: 27 µM
- EC50 [4]: 3.4 µM
- EC50 [5]: 4.4 µM
- CC50 [6]: > 50 µM

Compound: COc1ccc(-n2c(C)nc3c(NCCN4CCOCC4)nc(-c4cccc(C(=O)N(C)C)c4)nc32)cc1OC
- inhibition [1]: < 50%
- Activity [2]: 16%
- IC50 [7]: 1.09 µM
- EC50 [3]: 1.1 µM
- EC50 [4]: 3.3 µM
- EC50 [5]: 3.8 µM
- CC50 [6]: > 50 µM

Compound: COc1ccc(-n2c(-c3ccc(C#N)cc3)nc3c(NCCN4CCOCC4)nc(C)nc32)cc1OC
- inhibition [1]: < 50%
- Activity [2]: 97%
- EC50 [3]: > 50 µM
- EC50 [4]: > 50 µM
- EC50 [5]: > 44 µM
- CC50 [6]: > 50 µM

Compound: COc1ccc(-n2c(C(C)C)nc3c(NCCN4CCOCC4)nc(C)nc32)cc1OC
- inhibition [1]: < 50%
- Activity [2]: 65%
- EC50 [3]: > 50 µM
- EC50 [5]: > 44 µM
- CC50 [6]: > 50 µM

Compound: COc1ccc(-n2c(C3CC=CCC3)nc3c(NCCN4CCOCC4)nc(C)nc32)cc1OC (centres undefined)
- inhibition [1]: < 50%
- Activity [2]: 75%
- EC50 [3]: > 50 µM
- EC50 [4]: > 50 µM
- EC50 [5]: > 44 µM
- CC50 [6]: > 50 µM

Compound: COc1ccc(-n2c(C)nc3c(NCCN4CCOCC4)nc(-c4cccc(NC(C)=O)c4)nc32)cc1OC
- inhibition [1]: < 50%
- Activity [2]: 14%
- IC50 [7]: 2.14 µM
- EC50 [3]: 1.6 µM
- EC50 [4]: 9.3 µM
- EC50 [5]: 5.9 µM
- CC50 [6]: > 50 µM

Compound: COc1ccc(-n2c(CO)nc3c(NCCN4CCOCC4)nc(C)nc32)cc1OC
- inhibition [1]: < 50%
- Activity [2]: 62%
- EC50 [3]: > 50 µM
- EC50 [5]: > 44 µM
- CC50 [6]: > 50 µM

Compound: C#Cc1nc(NCCN2CCOCC2)c2nc(C)n(-c3ccc(OC)c(OC)c3)c2n1
- inhibition [1]: < 50%
- Activity [2]: 18%
- IC50 [7]: 1.91 µM
- EC50 [3]: > 50 µM
- EC50 [4]: 26 µM
- EC50 [5]: 13 µM
- CC50 [6]: > 50 µM

Compound: COc1ccc(-n2c(Br)nc3c(NCCN4CCOCC4)nc(C)nc32)cc1OC
- inhibition [1]: < 50%
- Activity [2]: 17%
- IC50 [7]: 5.2 µM
- EC50 [3]: 11 µM
- EC50 [4]: 25 µM
- EC50 [5]: 6.7 µM
- CC50 [6]: > 50 µM

Compound: COc1ccc(-n2c(-c3ccc(F)cc3)nc3c(NCCN4CCOCC4)nc(C)nc32)cc1OC
- inhibition [1]: < 50%
- Activity [2]: 78%
- EC50 [3]: > 50 µM
- EC50 [4]: > 50 µM
- EC50 [5]: > 44 µM
- CC50 [6]: > 50 µM

Compound: COc1ccc(-n2c(C)nc3c(NCCN4CCOCC4)nc(-c4cccnc4)nc32)cc1OC
- inhibition [1]: < 50%
- Activity [2]: 36%
- EC50 [3]: 14 µM
- EC50 [4]: 3.3 µM
- EC50 [5]: 15 µM
- CC50 [6]: > 50 µM

Compound: COc1ccc(-n2ccc3c(NCCN4CCOCC4)ncnc32)cc1OC
- inhibition [1]: < 50%
- Activity [2]: 74%
- EC50 [3]: > 50 µM
- EC50 [5]: 22 µM
- CC50 [6]: > 50 µM

Compound: COc1ccc(-n2c(C)nc3c(NCCN4CCOCC4)nc(C#Cc4ccccc4)nc32)cc1OC
- inhibition [1]: < 50%
- Activity [2]: 58%
- EC50 [3]: 5 µM
- EC50 [4]: 8 µM
- EC50 [5]: 6 µM
- CC50 [6]: 48 µM

Compound: COc1ccc(-n2c(C)nc3c(NCCN4CCOCC4)ncnc32)cc1OC
- inhibition [1]: < 50%
- Activity [2]: 13%
- IC50 [7]: 1.61 µM
- EC50 [3]: 5 µM
- EC50 [4]: 28 µM
- EC50 [5]: 19 µM
- CC50 [6]: > 50 µM

Compound: COc1ccc(-n2nnc3c(NCCN4CCOCC4)nc(C)nc32)cc1OC
- inhibition [1]: < 50%
- Activity [2]: 31%
- EC50 [3]: 26 µM
- EC50 [5]: 33 µM
- CC50 [6]: > 50 µM
